Active and inactive are the calls of the source.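 Rule for the calls: active = fitted curve reaches -35% activity change at a concentration no higher than twice the top valid tested dose; inactive = the rest, including activity in the opposite direction.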
Test system: not listed separately
Assay: P. aeruginosa PAK growth delay under chelation, dose response, whole organism, PAK strain, OD600, EDDHA, dry powder, set 4 (AID 624075)
Settings: P. aeruginosa PAK growth with EDDHA, OD600, 28 h; at 100 µM (top of the series)
In short: (§1)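 System: wild-type Pseudomonas aeruginosa PAK bacterial culture; Medium: succinate M9 medium, pH 7.0; Also added: EDDHA, 2 µM; Compound dosing: concentration series from 100 µM down to 15 nM final; Incubation: bacterial growth with compounds for 28 h at 30 °C; Detection: OD600 absorbance.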

| Structure (SMILES) | activity change, negative = growth inhibition |
| --- | --- |
| N#CC(c1ccc(Cl)cc1)c1ccc(Cl)cn1 (stereo not drawn) | -13.9% (inactive) |
| N#CC(c1ccc(Cl)cc1)c1ncccc1Cl (stereo not drawn) | -18.1% (inactive) |
| COCCC(C#N)c1ccc(F)cc1 (stereo not drawn) | -1.57% (inactive) |
| COCCNC(C#N)c1ccc(Cl)cc1 (stereo not drawn) | -2.09% (inactive) |
| CCCCC(C#N)c1ccc(F)cn1 (stereo not drawn) | -7.64% (inactive) |
| CCCCC(c1ccc(Cl)cc1)c1nn[nH]n1 (stereo not drawn) | -6.42% (inactive) |

Test system: P. aeruginosa PAK growth with EDDHA, OD600, 28 h
Assay: as above
Settings: not given
In short: as §1

| Structure (SMILES) | AC35 [µM] |
| --- | --- |
| N#CC(c1ccc(F)cc1)c1cccc(C(F)(F)F)n1 (stereo not drawn) | 88.7 |
| N#CC(c1ccc(Cl)cc1)c1cccc(C(F)(F)F)n1 (stereo not drawn) | 71.1 |

Reference: PubChem BioAssay AID624075 (Broad Institute, 2012)
